# High-throughput results (PubChem BioAssay)
# The list is not random: actives were taken first. Their share in the collection is about 1.8%.
# Casp6 inh: human caspase-6 inhibitors, primary screen, biochemical, VEID-R110 fluorescence, single point, set 2 | P55212 | purified caspase-6, Z-VEID-R110 cleavage fluorescence | inhibition, % at 12.5 µM | 350,000 compounds, 0.53% hits;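 active = mean inhibition across replicates at least about 35%, with every replicate also reaching that limit, limit read from the data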;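 also: 0% = median of neutral control wells and 100% = no fluorescence left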
# Target sequence (P55212 24-179 limits assumed): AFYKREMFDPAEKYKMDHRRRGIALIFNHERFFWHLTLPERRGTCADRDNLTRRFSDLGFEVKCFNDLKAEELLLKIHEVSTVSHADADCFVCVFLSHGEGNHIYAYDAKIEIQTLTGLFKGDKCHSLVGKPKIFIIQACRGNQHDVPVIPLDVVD
# Target sequence (P55212 194-293 limits assumed): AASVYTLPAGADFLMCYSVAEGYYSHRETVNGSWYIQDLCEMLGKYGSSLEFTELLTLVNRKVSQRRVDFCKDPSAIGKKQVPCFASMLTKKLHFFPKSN
# UHRF1 MBD2 ctr: UHRF1 methylated DNA binding inhibitors, primary screen, counter-screen for MBD2 inhibitor project, biochemical, TR-FRET, human UHRF1, single concentration | 370,000 compounds, 0.75% hits | E3 ubiquitin-protein ligase UHRF1 (Homo sapiens), Q96T88 | inhibition, % at 4.4 µM | UHRF1 binding to methylated oligo | AID 687016, 2013; in the data active = inhibition above about 21%;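 also: UHRF1 SRA domain binding a hemimethylated CpG hairpin DNA probe; 0% = median of test compound wells and 100% = reference inhibitor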
# LEDGF integ inh: blockers of LEDGF/p75-dependent integrase strand transfer – biochemical, TR-FRET, high throughput, primary screen | HIV-1 integrase (with human LEDGF/p75) | TR-FRET IN-LEDGF/p75 DNA integration, Eu/Cy5 | inhibition, % at 3.7 µM | 370,000 compounds, 0.64% hits | AID 743269, 2014;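 active = inhibition above the screen-wide mean plus 3 SD, cut at about 13% in these data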;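 also: signal is the Cy5 over europium emission ratio at 671 and 618 nm; 0% = plate median of compound wells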
# TDP2 inh: human TDP2 enzyme inhibitors, primary screen, biochemical, epi absorbance, recombinant enzyme. Tyrosyl-DNA phosphodiesterase 2 (Homo sapiens), O95551. T5PNP hydrolysis, p-nitrophenol absorbance 415 nm. inhibition, % at 12.8 µM. 370,000 compounds, 0.34% hits;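 active = inhibition above the mean of all tested compounds plus 3 SD, set per campaign, cut at about 25% in these data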;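 also: 0% = DMSO with enzyme and 100% = buffer with substrate but no TDP2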
# Target sequence (O95551 whole entry, looked up): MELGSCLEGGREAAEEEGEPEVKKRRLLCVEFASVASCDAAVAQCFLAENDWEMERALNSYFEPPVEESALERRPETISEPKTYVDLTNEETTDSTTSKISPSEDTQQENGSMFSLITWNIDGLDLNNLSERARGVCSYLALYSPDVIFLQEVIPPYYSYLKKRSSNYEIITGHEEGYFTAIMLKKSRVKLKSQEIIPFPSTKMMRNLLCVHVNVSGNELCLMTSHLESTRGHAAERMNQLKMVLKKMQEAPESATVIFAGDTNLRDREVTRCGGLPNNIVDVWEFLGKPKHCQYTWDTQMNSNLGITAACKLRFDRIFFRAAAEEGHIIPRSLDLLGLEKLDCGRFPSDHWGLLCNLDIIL
#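 Incubation: 2 h at 37 °C; Test system: recombinant human TDP2; Quantity: enzyme 120 nM; Read-out basis: percent inhibition; Medium: 50 mM Tris-HCl pH 7.5 with Mg2+, KCl, DTT, BSA; Repeats: single replicate; Compound: 12.8 µM single point, 1% DMSO; Signal: epi absorbance; Reagent: 5 mM T5PNP chromogenic substrate; Benchmarks: no-enzyme high, DMSO-plus-enzyme low.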
# NSD2 inh: NSD2 histone methyltransferase inhibitors, primary screen, biochemical, AlphaScreen, single concentration, set 2; 310,000 compounds, 0.54% hits; Histone-lysine N-methyltransferase NSD2 (Homo sapiens), O96028; NSD2 peptide methylation, 120 min; inhibition, % at 12.5 µM; in the data active = inhibition above about 50%
# MBD2 DNA inh: inhibitors of MBD2 binding to methylated DNA, primary screen, biochemical, TR-FRET, DNA-binding domain, human | 370,000 compounds, 0.31% hits | Methyl-CpG-binding domain protein 2 (Homo sapiens), Q9UBB5 | MBD2 binding to methylated oligonucleotide | inhibition, % at 4.4 µM; in the data active = inhibition above about 13%
# IN multimer act: HIV-1 IN multimer formation enhancers, counter-screen for LEDGF/p75 integration inhibitor project, biochemical, TR-FRET. AID 1053131, 2014. TR-FRET HIV-1 integrase multimerization. activation, % at 7.7 µM. shares compounds with LEDGF integ inh. 2,000 compounds, 17% hits; in the data active = activation above about 8.9%
# TR-FRET interf: TR-FRET optical interference artefacts, confirmation, artefact control for LEDGF/p75-dependent integration inhibitor project, biochemical, HIV-1 IN multimerization; shares compounds with LEDGF integ inh; TR-FRET optical interference counterscreen; inhibition, % at 7.7 µM; 2,000 tested, under 10 active; AID 1053135, 2014;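 active = inhibition above the mean over all tested compounds plus 3 SD, which no compound reached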;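 also: 0% = integrase with antibodies and DMSO and 100% = antibodies without integrase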
# LEDGF integ conf: inhibitors of HIV-1 IN-LEDGF/p75 DNA integration, confirmation, biochemical, TR-FRET; shares compounds with LEDGF integ inh; TR-FRET LEDGF/p75-dependent HIV-1 integration; inhibition, % at 3.7 µM; 2,000 compounds, 36% hits; AID 1053136, 2014; in the data active = inhibition above about 14%
# Active calls of the source: *; nt = no result given.
SMILES,Casp6 inh,UHRF1 MBD2 ctr,LEDGF integ inh,TDP2 inh,NSD2 inh,MBD2 DNA inh,IN multimer act,TR-FRET interf,LEDGF integ conf
C[C@H](CO)N1C[C@H](C)[C@H](CN(C)S(=O)(=O)c2ccc(F)cc2)Oc2ccc(NC(=O)CCC(F)(F)F)cc2C1=O,6,nt,nt,nt,nt,nt,nt,nt,nt
Oc1ccc(/C=N/N=C/c2ccc(O)c(O)c2)cc1O,68*,0,75*,-17,nt,2,32*,-161,90*
C[C@H](CO)N1C[C@H](C)[C@H](CN(C)CC2CCCC2)Oc2ncc(-c3cccc(F)c3)cc2C1=O,-3,nt,nt,nt,nt,nt,nt,nt,nt
CN(C)CCNC(=O)c1cccc(-c2cccc3nncn23)c1,0,-1,55*,-4,1,-7,-1,4,1
COc1cc(F)cc(C2=CC(=O)C[C@H](c3ccc(F)cc3)C2)c1,3,-2,59*,-4,nt,-2,0,-1,-4
COc1ccc(NS(=O)(=O)c2ccc(OC)c(OC)c2)cc1OC,nt,1,0,-3,1,3,nt,nt,nt
O=C(NC(Cc1ccccc1)C(=O)O)/C(=C/c1ccc(Cl)cc1)NC(=O)c1ccccc1 (stereo not drawn),-1,-2,20*,11,1,2,2,-8,15*
O=C1C(=NO)CCc2ccccc21,68*,-1,29*,20,77*,-7,3,-11,26*
CCN(Cc1ccc(NC(C)=O)cc1)CC1CCCN(CCc2cccc(OC)c2)C1 (stereo not drawn),-12,0,63*,2,16,-4,0,3,0
CCCNC(=O)N1C[C@H]2[C@@H](c3ccccc31)[C@H](CO)N2C(=O)NCCC,-5,nt,nt,nt,nt,nt,nt,nt,nt
COC(=O)[C@]1(C)N[C@H](CN(C)S(=O)(=O)c2ccc(OC(F)(F)F)cc2)[C@@H]2C(=O)N(Cc3ccccc3)C(=O)[C@@H]21,6,-2,15*,0,nt,-4,0,1,-4
COc1ccccc1N(CC(=O)NCc1ccco1)S(=O)(=O)c1ccc(C)cc1,50*,29*,23*,10,nt,8,5,-17,28*
Cc1csc(NC(=O)c2cccnc2Cl)n1,-1,12,-6,-3,nt,-3,nt,nt,nt
CCC1CCc2sc(C(=O)NCC(c3ccc(OC)cc3)N3CCOCC3)cc2C1 (stereo not drawn),-5,15,62*,-2,-1,0,0,2,0
O=C(NC(=S)Nc1cccc([N+](=O)[O-])c1)C1CCCC1,-4,-4,88*,14,-1,-5,-2,12,4
CC(=O)Nc1cc(C(F)(F)F)ccc1Oc1cccc(Br)c1,nt,4,16*,12,-6,-1,-2,10,-1
CC(/C=N/n1c(-c2cccnc2)n[nH]c1=S)=C\c1ccco1,14,-2,-2,-2,7,-12,nt,nt,nt
O=S(=O)(Cc1ccccc1)N1CCCCN2[C@@H](CO)[C@@H](c3ccc(-c4ccccc4)cc3)[C@@H]2C1,0,nt,nt,nt,nt,nt,nt,nt,nt
O=C(COC(=O)c1ccccc1O)NC(=O)c1ccc(OC(F)F)cc1,0,2,-1,3,0,2,nt,nt,nt
Cc1ccc(C(=O)OCC(=O)NC(C)c2ccccc2)s1 (stereo not drawn),1,-5,4,3,48,1,nt,nt,nt
Cc1ccc(S(=O)(=O)c2cc(Nc3ccccc3)ccc2O)cc1,15,-3,-3,2,nt,-1,nt,nt,nt
Oc1ccc(/C=N/Nc2cc(N3CCCC3)nc(N3CCCC3)n2)cc1,nt,-6,2,0,7,-1,nt,nt,nt
O=C(O)c1ccc(NC2OC[C@@H](O)[C@H](O)[C@H]2O)cc1 (stereo partly drawn),24,52*,18*,7,nt,4,0,-1,-2
COc1cc(/C=C(\C#N)c2nc3ccccc3[nH]2)cc(OC)c1O,4,-10,16*,0,13,-3,8,-38,2
N#C[C@@H]1[C@@H](c2ccc(-c3ccncc3)cc2)[C@@H](CO)N1C(=O)CN1CCOCC1,3,nt,nt,nt,nt,nt,nt,nt,nt
SMILES,Casp6 inh,UHRF1 MBD2 ctr,LEDGF integ inh,TDP2 inh,NSD2 inh,MBD2 DNA inh,IN multimer act,TR-FRET interf,LEDGF integ conf
S=C(NCc1ccco1)NCc1ccco1,52*,27*,34*,6,2,3,6,-20,3
CC(=O)N1CCc2nc3ccccc3cc21,0,-5,1,2,-1,1,nt,nt,nt
COC(=O)c1ccc(OC)c(CSc2nnc(COc3ccccc3)o2)c1,1,5,1,11,-5,4,nt,nt,nt
C[C@H](NC(=O)C[C@H]1C[C@H]2c3cc(NC(=O)Nc4ccc(C(F)(F)F)cc4)ccc3O[C@H]2[C@H](CO)O1)c1ccccc1,0,nt,nt,nt,nt,nt,nt,nt,nt
COc1ccc(C)cc1NC(=O)C(OC(=O)CNC(=O)c1cc(C)cc(C)c1)c1ccccc1 (stereo not drawn),2,-2,0,-11,0,3,nt,nt,nt
CN1[C@@H]2c3ccc(-c4ccccc4)c(=O)n3C[C@@H]2[C@@H](CO)[C@@H]1C(=O)Nc1ccccc1,6,nt,nt,nt,nt,nt,nt,nt,nt
O=C(N/N=C/C=C/c1ccco1)/C(=C/c1ccccc1)NC(=O)c1ccccc1,3,-1,18*,-19,15,-1,8,-39,29*
CCCN(C)C[C@@H]1Oc2ncc(C#CCOC)cc2C(=O)N([C@@H](C)CO)C[C@@H]1C,0,nt,nt,nt,nt,nt,nt,nt,nt
